Results on four molecules are retold here after PMC4120670 (Kidney International, 2014).

One may read the IC50 as the concentration needed to halve the response being measured. The low end stands for inhibition by little substance, the high end for a need for much substance. Usually Ki stands for the dissociation constant of the complex between target and ligand, obtained from inhibition or displacement. Broadly, the Km is the concentration of substrate that gives half-maximal velocity.

Series [1] has as its target T1, MATE2-K (Homo sapiens, UniProt Q86VL8). Description: Inhibition of MATE2-K transport of tetraethylammonium. In kind it is cell-based.
Series [2] concerns the target T2, OCT3 (Homo sapiens, UniProt O75751).
T2 sequence (O75751 1-556): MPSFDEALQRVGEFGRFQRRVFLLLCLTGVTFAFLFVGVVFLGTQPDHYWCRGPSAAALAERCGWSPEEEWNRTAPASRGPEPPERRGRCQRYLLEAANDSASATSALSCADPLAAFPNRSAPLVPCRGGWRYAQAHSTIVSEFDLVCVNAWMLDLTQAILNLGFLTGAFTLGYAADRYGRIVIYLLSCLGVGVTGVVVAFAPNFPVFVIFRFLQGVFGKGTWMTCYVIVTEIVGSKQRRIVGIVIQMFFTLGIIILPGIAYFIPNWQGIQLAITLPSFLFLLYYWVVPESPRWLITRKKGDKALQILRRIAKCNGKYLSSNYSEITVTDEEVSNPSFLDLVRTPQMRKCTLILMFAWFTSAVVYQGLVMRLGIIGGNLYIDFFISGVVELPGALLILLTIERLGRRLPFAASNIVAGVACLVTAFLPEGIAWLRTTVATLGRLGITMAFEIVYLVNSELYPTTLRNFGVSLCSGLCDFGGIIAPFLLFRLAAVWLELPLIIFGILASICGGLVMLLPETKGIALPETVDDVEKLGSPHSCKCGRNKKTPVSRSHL
As to the kind of experiment: Inhibition of OCT3 transport of 1-methyl-4-phenylpyridinium. In kind it is cell-based. Particulars: for Concentration-dependent inhibition of OCT3-dependent transport: model substrate, curve could not be generated.

In series [3] the target is T3, MATE1 (Homo sapiens, UniProt Q96FL8).
T3 sequence (Q96FL8 1-570): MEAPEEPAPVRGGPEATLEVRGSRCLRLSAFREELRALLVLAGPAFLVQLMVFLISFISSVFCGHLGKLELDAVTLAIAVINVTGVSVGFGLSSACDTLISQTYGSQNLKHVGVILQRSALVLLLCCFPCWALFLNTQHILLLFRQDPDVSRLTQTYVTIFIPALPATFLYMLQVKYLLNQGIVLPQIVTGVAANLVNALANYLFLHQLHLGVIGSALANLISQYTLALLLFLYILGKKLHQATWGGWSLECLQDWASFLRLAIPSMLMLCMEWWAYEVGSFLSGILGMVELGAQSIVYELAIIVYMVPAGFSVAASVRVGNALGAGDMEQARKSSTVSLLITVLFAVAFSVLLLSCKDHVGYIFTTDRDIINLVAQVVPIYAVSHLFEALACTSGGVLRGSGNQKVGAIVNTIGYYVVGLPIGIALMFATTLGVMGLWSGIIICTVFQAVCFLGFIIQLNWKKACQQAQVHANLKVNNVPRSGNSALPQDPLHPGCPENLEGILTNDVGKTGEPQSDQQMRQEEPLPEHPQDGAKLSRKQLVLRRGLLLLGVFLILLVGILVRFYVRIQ
As to the kind of experiment: Inhibition of MATE1 transport of tetraethylammonium. It counts as cell-based.

Series [4] addresses T4, OCT2 (Homo sapiens, UniProt O15244).
T4 sequence (O15244 1-555): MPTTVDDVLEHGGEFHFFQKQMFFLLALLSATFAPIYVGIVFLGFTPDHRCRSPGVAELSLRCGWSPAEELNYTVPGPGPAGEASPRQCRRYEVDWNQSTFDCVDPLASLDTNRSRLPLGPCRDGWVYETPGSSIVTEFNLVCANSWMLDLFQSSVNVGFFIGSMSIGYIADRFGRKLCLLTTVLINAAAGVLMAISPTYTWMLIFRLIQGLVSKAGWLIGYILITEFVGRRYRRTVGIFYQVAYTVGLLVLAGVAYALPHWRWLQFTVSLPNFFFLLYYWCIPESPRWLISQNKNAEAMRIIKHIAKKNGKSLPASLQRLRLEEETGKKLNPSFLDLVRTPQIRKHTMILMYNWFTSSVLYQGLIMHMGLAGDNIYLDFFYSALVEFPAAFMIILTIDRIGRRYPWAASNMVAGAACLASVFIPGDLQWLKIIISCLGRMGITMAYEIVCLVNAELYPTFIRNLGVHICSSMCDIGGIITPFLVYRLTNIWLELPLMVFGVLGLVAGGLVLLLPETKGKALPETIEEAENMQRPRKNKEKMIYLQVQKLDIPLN
Description: Cobicistat uptake in MDCKII cells transfected with OCT2. It counts as cell-based. The settings on record: cobicistat 1 μmol/l; vs nontransfected MDCKII cells; 5% bovine serum albumin.

For series [5] the following is noted: clinical plasma concentration; cited from earlier work.
Series [6] has as its target T4, OCT2. Description: Inhibition of OCT2 transport of tetraethylammonium. It counts as cell-based.
Series [7] addresses T5, OAT2 (Homo sapiens, UniProt Q9Y694).
T5 sequence (Q9Y694 1-548): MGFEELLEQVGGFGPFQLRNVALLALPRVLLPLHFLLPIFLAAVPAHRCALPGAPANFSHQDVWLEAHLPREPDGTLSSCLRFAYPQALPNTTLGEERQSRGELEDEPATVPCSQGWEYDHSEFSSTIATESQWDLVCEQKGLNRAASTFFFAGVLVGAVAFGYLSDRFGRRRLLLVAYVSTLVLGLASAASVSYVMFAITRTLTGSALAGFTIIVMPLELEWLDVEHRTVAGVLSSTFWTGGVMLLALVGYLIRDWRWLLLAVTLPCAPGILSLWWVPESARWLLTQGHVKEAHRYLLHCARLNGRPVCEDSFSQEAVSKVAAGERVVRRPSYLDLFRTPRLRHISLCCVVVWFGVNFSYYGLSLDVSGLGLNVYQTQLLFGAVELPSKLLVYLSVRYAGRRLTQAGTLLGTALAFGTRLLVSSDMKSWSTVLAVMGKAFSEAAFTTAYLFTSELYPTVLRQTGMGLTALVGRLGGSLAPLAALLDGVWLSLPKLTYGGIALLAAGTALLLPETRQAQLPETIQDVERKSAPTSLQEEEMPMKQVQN
As to the kind of experiment: Inhibition of OAT2 transport of 3′,5′-cyclic GMP. In kind it is cell-based.

In series [8] the target is T3, MATE1. As to the kind of experiment: Inhibition of MATE1-mediated creatinine transport. It counts as cell-based.
The conditions of series [9]: cited from earlier work.
For series [10] the following is noted: more modest effects, clinical; cited from earlier work.
Series [11] addresses T6, OAT3 (Homo sapiens, UniProt Q8TCC7).
T6 sequence (Q8TCC7 1-542): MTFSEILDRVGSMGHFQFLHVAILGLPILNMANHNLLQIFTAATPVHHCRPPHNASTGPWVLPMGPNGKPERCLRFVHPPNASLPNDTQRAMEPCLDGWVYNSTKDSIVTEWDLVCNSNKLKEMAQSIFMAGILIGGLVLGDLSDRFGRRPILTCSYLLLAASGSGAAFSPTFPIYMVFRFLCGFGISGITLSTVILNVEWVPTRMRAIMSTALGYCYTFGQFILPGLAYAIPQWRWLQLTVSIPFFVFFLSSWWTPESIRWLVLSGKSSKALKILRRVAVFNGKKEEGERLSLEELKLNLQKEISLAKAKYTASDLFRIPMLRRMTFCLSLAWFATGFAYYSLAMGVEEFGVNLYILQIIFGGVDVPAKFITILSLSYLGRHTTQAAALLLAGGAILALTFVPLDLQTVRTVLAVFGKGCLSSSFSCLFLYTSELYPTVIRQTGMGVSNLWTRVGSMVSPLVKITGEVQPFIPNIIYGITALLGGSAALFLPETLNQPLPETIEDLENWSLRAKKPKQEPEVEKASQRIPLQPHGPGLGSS
The settings on record: cobicistat 1 μmol/l; HEK293; diclofenac or probenecid 90 μmol/l.

The subject of series [12] is human primary proximal tubule cells. As to the kind of experiment: Cobicistat uptake in fresh isolated primary proximal tubule cells. In kind it is cell-based. The settings on record: cobicistat 1 μmol/l; cimetidine 1500 μmol/l or probenecid 90 μmol/l.
The conditions of series [13]: most prominent effects, clinical; cited from earlier work.
Series [14] has as its system MATE1. Particulars: read-out: Ki MATE1; cited from earlier work.
Series [15] has as its system MATE2-K. The settings on record: read-out: Ki MATE2-K; cited from earlier work.
The target in series [16] is T1, MATE2-K. Description: Creatinine transport by MATE2-K in transiently transfected MDCKII cells. It counts as cell-based.
The target of series [17] is T6, OAT3. It counts as cell-based. The settings on record: transiently transfected HEK293 cells; data not shown.
Series [18] deals with T6, OAT3. The settings on record: human OAT3, transiently transfected HEK293 cells; cited from earlier work.
For series [19], the target named is T3, MATE1. Description: Creatinine transport by MATE1 in transiently transfected MDCKII cells. It counts as cell-based. Summed up:
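Transiently transfected polarized MDCKII cells were preincubated 20 min in Hank's balanced salt solution with 30 mmol/l NH4Cl. Uptake was started by adding creatinine, 31 μmol/l to 20 mmol/l, to the chamber matching the transporter's apical or basolateral expression. Cells were washed four times with ice-cold PBS and extracted in 1:1 acetonitrile:water. Intracellular substrate was counted radiometrically. Kinetic constants were fitted from concentration dependence over n⩾3 independent experiments.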

The target of series [20] is T5, OAT2. As to the kind of experiment: Creatinine transport by OAT2 in transiently transfected MDCKII cells. It counts as cell-based.
Series [21] deals with T4, OCT2. Description: Inhibition of OCT2-dependent metformin transport. In kind it is cell-based.

T1 sequence (Q86VL8 1-566 isoform Q86VL8-3): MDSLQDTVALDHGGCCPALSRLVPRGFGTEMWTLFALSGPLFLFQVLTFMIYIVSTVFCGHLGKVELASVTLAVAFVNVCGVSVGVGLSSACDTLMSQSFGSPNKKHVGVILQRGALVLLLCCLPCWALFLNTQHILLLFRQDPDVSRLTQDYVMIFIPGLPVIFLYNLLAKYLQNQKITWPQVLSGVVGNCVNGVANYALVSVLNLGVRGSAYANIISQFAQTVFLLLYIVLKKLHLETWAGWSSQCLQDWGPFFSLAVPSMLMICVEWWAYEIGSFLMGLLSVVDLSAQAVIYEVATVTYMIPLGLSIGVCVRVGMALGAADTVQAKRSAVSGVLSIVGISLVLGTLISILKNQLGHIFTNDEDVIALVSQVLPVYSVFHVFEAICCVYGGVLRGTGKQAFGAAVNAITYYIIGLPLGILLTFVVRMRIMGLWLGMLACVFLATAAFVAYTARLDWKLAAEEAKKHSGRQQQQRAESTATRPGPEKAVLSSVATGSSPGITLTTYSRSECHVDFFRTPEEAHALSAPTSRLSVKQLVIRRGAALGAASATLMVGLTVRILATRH

`CC(C)c1nc(CN(C)C(=O)N[C@@H](CCN2CCOCC2)C(=O)N[C@H](CC[C@H](Cc2ccccc2)NC(=O)OCc2cncs2)Cc2ccccc2)cs1` [Cobicistat, cobicistat]: the IC50 in series [1] is 33.5 ± 4.2 µM; in [2] it was above 100 µM; in [3] it was 1.87 ± 0.22 µM; in series [6], 24 ± 4.6 µM; in [7], above 100 µM; in series [8], 0.99 µM. Besides, the “Concentration-dependent inhibition of OCT3-dependent transport” value in series [2] is on record as “lack of concentration-dependent inhibition”. Also, the “Increase in cobicistat accumulation in cells transfected with OCT2” value in [4] is 2.9 fold. Moreover, the “Bound to plasma proteins” value in series [5] was “over 90%”. Moreover, in series [9] (clinical), the Maximum plasma concentration was 1.4 µmol/L. Also, in series [9] (in humans), the Renal elimination result is “approximately 8%”. The Serum creatinine increases in series [10] was around 0.1 mg/dL. In addition, the “Inhibitor-sensitive accumulation in cells transfected with OAT3” value in [11] was “no inhibitor-sensitive accumulation”. In [12], the “Transporter-dependent uptake in primary proximal tubule cells” value is on record as “small but reproducible decreases in accumulation in the presence of the transport inhibitors cimetidine or probenecid”.
With `CCc1nc(N)nc(N)c1-c1ccc(Cl)cc1` [Pyrimethamine, pyrimethamine], the “Decreases in creatinine clearance” value in series [13] is 15–34 ml/min per 1.73 m^2. Moreover, the Ki in series [14] was 0.093 µM; in [15] it was 0.059 µM.
With `CN1CC(=O)NC1=N` [creatinine], the Vmax in series [16] (creatinine transport by MATE2-K) is on record as >20 × 10^4 pmol/min per mRNA copy number; in series [19] (creatinine transport by MATE1), >2 × 10^4 pmol/min per mRNA copy number; in series [20] (creatinine transport by OAT2) it was 117 × 10^4 pmol/min per mRNA copy number. Also, the Km in series [16] (human, transiently transfected MDCKII cells expressing MATE2-K) is above 2000 µM; in series [19] (human, transiently transfected MDCKII cells expressing MATE1) it was above 2000 µM. In series [17], the “OAT3-dependent transport of creatinine” value was “no OAT3-dependent transport of creatinine was observed”. In addition, the “Increase in creatinine accumulation over mock transfection” value in [18] is recorded as 60%. Further, in series [20] (physiological creatinine concentration (100 μmol/l), faster than OCT2), the “Transport rate for OAT2 relative to OCT2” value is on record as 4.7 fold. The “Transport rate for OAT2 relative to OCT3” value in [20] (physiological creatinine concentration (100 μmol/l), faster than OCT3) was determined as 2.3 fold.
Take `C[C@@H]1CCO[C@H]2Cn3cc(C(=O)NCc4ccc(F)cc4F)c(=O)c(O)c3C(=O)N12` [Dolutegravir, dolutegravir]: the concentration for half-maximal inhibition (IC50) was above 100 µM in series [1]; above 100 µM in [2]; 4.67 ± 1.11 µM in series [3]; 0.066 ± 0.003 µM in [6]; above 100 µM in series [7]; 0.11 µM in series [21]. The “Concentration-dependent inhibition of OCT3-dependent transport” value in series [2] is recorded as “lack of concentration-dependent inhibition”. Also, the “Concentration-dependent inhibition of OAT2-dependent transport” value in series [7] (model substrate, curve could not be generated) is given as “lack of concentration-dependent inhibition”. Moreover, in series [10], the Serum creatinine increases is around 0.1 mg/dL.
